Reference: ChEMBL document CHEMBL2390935, “Synthesis and pharmacological properties of a new hydrophilic and orally bioavailable 5-HT4 antagonist” (Eur J Med Chem, 2013)

Tests used:
Rattus norvegicus [1] = assay: Elimination half life in Sprague-Dawley rat assessed as 2-[4-[[4-(3,4-dihydro-2H-[1,3]oxazino[3,2-a]indole-10-carbonyloxymethyl)-1-piperidinyl]methyl]phenyl]-2-methylpropanoic acid level at 10 mg/kg, po by LC-MS/MS analysis; format: ADME, organism-based; set-up: dose 10 mg/kg, route oral; conditions: in vivo
How it was run: (§1)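 Male Sprague-Dawley rats, 10 mg/kg p.o. in 10% ethanol/water or 2% β-cyclodextrin (1.0 mg/ml), n = 2–3. Tail-vein and terminal cardiac blood taken under isoflurane at 5 min–24 h. Plasma acidified and acetonitrile-precipitated, then the free acid measured by LC-MS MRM (LOQ 0.5 ng/ml). Non-compartmental analysis per animal, averaged. T1/2 from the terminal log-linear regression; Cmax and Tmax read directly.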

Rattus norvegicus [2] = assay: AUC in Sprague-Dawley rat assessed as 2-[4-[[4-(3,4-dihydro-2H-[1,3]oxazino[3,2-a]indole-10-carbonyloxymethyl)-1-piperidinyl]methyl]phenyl]-2-methylpropanoic acid level at 10 mg/kg, po by LC-MS/MS analysis; format: ADME, organism-based, Plasma; set-up: dose 10 mg/kg, route oral; conditions: in vivo; how it was run: as §1
Rattus norvegicus [3] = assay: Cmax in Sprague-Dawley rat assessed as 2-[4-[[4-(3,4-dihydro-2H-[1,3]oxazino[3,2-a]indole-10-carbonyloxymethyl)-1-piperidinyl]methyl]phenyl]-2-methylpropanoic acid level at 10 mg/kg, po by LC-MS/MS analysis; format: ADME, organism-based; set-up: dose 10 mg/kg, route oral; conditions: in vivo; how it was run: as §1
[4] = 1-octanol-PBS partition coefficient, log D of the compound at pH 7.4 by shake-flask method; format: physicochemical
Rattus norvegicus [5] = assay: Tmax in Sprague-Dawley rat assessed as 2-[4-[[4-(3,4-dihydro-2H-[1,3]oxazino[3,2-a]indole-10-carbonyloxymethyl)-1-piperidinyl]methyl]phenyl]-2-methylpropanoic acid level at 10 mg/kg, po by LC-MS/MS analysis; format: ADME, organism-based; set-up: dose 10 mg/kg, route oral; conditions: in vivo; how it was run: as §1
Rattus norvegicus [6] = assay: Oral bioavailability in Sprague-Dawley rat assessed as 2-[4-[[4-(3,4-dihydro-2H-[1,3]oxazino[3,2-a]indole-10-carbonyloxymethyl)-1-piperidinyl]methyl]phenyl]-2-methylpropanoic acid level at 10 mg/kg by LC-MS/MS analysis; format: ADME, organism-based; conditions: in vivo
How it was run: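 Rats given 10 mg/kg orally and, for the free acid, 1 mg/kg i.v. Free-acid plasma levels measured by LC-MS at timed points. AUC by linear trapezoidal rule, extrapolated to infinity. F = (AUC p.o./dose p.o.)/(AUC i.v./dose i.v.), reported as %.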

[7] = molecular target: T1, 5-hydroxytryptamine receptor 4 (Homo sapiens, UniProt Q13639); assay: Displacement of [3H]GR113808 from human 5-HT4B receptor expressed in HEK293 cells after 1 hr by liquid scintillation counting analysis; format: cell-based
T1 sequence (Q13639 whole entry): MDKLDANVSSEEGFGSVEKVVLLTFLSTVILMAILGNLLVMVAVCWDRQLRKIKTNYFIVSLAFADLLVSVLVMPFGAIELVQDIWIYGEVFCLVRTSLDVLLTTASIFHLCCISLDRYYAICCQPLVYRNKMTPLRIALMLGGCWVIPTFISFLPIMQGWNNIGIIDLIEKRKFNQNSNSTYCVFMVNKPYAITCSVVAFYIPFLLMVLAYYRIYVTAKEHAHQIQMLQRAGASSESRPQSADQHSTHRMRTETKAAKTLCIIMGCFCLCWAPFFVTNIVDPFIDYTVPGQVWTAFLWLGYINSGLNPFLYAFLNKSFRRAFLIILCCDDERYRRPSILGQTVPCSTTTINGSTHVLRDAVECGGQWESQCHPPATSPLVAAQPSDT
How it was run: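 Competitive binding with 0.3 nM [3H]GR113808 on membranes from HEK293 cells stably expressing human 5-HT4(b).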

[8] = molecular target: T1, 5-hydroxytryptamine receptor 4; assay: Antagonist activity at human 5-HT4B receptor expressed in HEK293 cells assessed as inhibition of 5-HT-stimulated adenylyl cyclase activity after 20 mins; format: functional, cell-based
How it was run: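 Membranes from HEK293 cells stably expressing human 5-HT4(b). Adenylyl cyclase activity stimulated by 1 µM 5-HT. Inhibition measured across a concentration range of test compound.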

[9] = Tmax in Sprague-Dawley rat at 10 mg/kg, po by LC-MS/MS analysis; format: ADME, organism-based; set-up: dose 10 mg/kg, route oral; conditions: in vivo
How it was run: (§2)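 Male Sprague-Dawley rats (n = 3 per compound, n = 2 for the medoxomil prodrug) given 10 mg/kg p.o., in 10% ethanol in water or in 2% β-cyclodextrin (1.0 mg/ml). Tail-vein and terminal blood taken to 24 h. Plasma acidified and acetonitrile-precipitated. Free acid quantified by UPLC-ESI MRM MS. Non-compartmental analysis for each animal, then averaged; AUC by linear trapezoidal rule extrapolated to infinity; Cmax and Tmax read directly; T1/2 from terminal slope.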

[10] = molecular target: Voltage-gated inwardly rectifying potassium channel KCNH2 (Homo sapiens, UniProt Q12809); assay: Inhibition of human ERG expressed in HEK293 cells by whole-cell patch-clamp technique; format: cell-based
Voltage-gated inwardly rectifying potassium channel KCNH2, sequence (Q12809 whole entry, the tested form may be a part): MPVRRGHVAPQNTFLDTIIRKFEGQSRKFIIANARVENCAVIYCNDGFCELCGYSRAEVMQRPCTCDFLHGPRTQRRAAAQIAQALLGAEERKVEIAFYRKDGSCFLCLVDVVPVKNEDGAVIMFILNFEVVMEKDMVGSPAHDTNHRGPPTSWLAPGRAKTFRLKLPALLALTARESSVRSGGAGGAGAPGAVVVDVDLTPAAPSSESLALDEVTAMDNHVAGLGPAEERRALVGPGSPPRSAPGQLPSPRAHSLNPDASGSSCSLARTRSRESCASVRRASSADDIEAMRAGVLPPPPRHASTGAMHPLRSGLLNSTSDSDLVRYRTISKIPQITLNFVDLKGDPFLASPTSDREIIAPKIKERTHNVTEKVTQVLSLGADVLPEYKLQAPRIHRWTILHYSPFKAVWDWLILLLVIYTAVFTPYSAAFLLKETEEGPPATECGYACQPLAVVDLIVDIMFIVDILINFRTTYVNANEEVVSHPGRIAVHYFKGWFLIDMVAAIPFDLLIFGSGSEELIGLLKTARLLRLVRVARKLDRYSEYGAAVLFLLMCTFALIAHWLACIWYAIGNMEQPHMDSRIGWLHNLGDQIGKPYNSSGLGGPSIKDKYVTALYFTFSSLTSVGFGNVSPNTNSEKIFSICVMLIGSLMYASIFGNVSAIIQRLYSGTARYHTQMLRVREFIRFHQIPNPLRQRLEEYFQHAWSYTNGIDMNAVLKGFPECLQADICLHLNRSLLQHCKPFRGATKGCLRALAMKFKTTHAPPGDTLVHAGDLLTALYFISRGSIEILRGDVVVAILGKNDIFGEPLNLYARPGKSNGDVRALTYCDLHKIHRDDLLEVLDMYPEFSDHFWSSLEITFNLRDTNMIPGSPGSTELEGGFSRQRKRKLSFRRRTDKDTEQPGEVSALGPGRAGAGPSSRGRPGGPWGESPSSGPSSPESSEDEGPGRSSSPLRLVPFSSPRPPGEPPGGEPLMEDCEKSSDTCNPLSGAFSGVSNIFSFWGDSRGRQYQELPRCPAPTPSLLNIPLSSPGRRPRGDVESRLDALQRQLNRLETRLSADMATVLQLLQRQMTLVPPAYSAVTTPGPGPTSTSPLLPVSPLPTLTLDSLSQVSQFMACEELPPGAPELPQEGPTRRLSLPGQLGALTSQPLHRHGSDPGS
How it was run: (§3)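 Whole-cell patch clamp on isolated hERG-expressing cells superfused with HB-PSS, one cell per coverslip, holding potential -80 mV. Peak tail current averaged over 5–10 pulses. Baseline taken before exposure; ascending concentrations applied to steady state without washout, at least 3 cells per concentration. Residual current corrected for time-matched vehicle rundown. IC50 from a Hill-type fit. Terfenadine 50 nM served as positive control.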

[11] = Cmax in Sprague-Dawley rat at 10 mg/kg, po by LC-MS/MS analysis; format: ADME, organism-based; set-up: dose 10 mg/kg, route oral; conditions: in vivo; how it was run: as §2
hERG (KCNH2) = hERG (KCNH2) (Homo sapiens, UniProt Q12809); assay: Inhibition of human ERG expressed in HEK293 cells at 100 uM by whole-cell patch-clamp technique relative to control; format: cell-based; conditions: HEK293 cells expressing human ERG; how it was run: as §3
hERG (KCNH2), sequence (Q12809 whole entry): as the sequence (Q12809 whole entry, the tested form may be a part) above

[12] = Metabolic stability in human liver microsomes assessed as compound remaining at 2 uM after 60 mins by LC-MS analysis; format: ADME, Microsome; conditions: read-out: Stability
How it was run: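 Pooled human liver microsomes (30 donors) at 0.5 mg protein/ml, 2 µM substrate, 1% DMSO, 1 mM NADPH plus 1 mM UDPGA, 37 °C. Cofactor-free parallel incubations run. Samples taken at 0, 10, 30 and 60 min and quenched with ice-cold acetonitrile. Disappearance judged by LC-MS peak area against the 0 min sample without cofactors.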

[13] = Oral bioavailability in Sprague-Dawley rat at 10 mg/kg by LC-MS/MS analysis; format: ADME, organism-based; conditions: in vivo
How it was run: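 Male Sprague-Dawley rats dosed 10 mg/kg p.o. and 1 mg/kg i.v. Plasma free acid measured by LC-MS/MS at timed samples up to 24 h. Non-compartmental AUC (trapezoidal, extrapolated to infinity). F = (AUC p.o./dose p.o.)/(AUC i.v./dose i.v.), expressed in %.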

Rattus norvegicus [14] = assay: AUC in Sprague-Dawley rat at 10 mg/kg, po by LC-MS/MS analysis; format: ADME, organism-based, Plasma; set-up: dose 10 mg/kg, route oral; conditions: in vivo; how it was run: as §2
[15] = Elimination half life in Sprague-Dawley rat at 10 mg/kg, po by LC-MS/MS analysis; format: ADME, organism-based; set-up: dose 10 mg/kg, route oral; conditions: in vivo, read-out: beta t1/2; how it was run: as §2

Compound | beta t1/2 (Rattus norvegicus [1]) | AUC (Rattus norvegicus [2]) | Cmax (Rattus norvegicus [3]) | logD [4] | Tmax (Rattus norvegicus [5]) | F (Rattus norvegicus [6]) | Ki [7] | pKb [8] | Tmax [9] | IC50 [10] | Cmax [11] | inhibition at 100 µM (hERG (KCNH2)) | remaining at 1 h, 2 µM [12] | bioavailability [13] | AUC (Rattus norvegicus [14]) | half-life [15]
Cc1oc(=O)oc1COC(=O)C(C)(C)c1ccc(CN2CCC(COC(=O)c3c4n(c5ccccc35)CCCO4)CC2)cc1 | 1.2 h | 1206 ng·h/mL | 817 ng/mL | 2.2 | 0.5 h | 16% |  |  |  |  |  |  |  |  |  | 
CCCCN1CCC(CNC(=O)c2c3n(c4ccccc24)CCCO3)CC1 [PIBOSEROD] |  |  |  |  |  |  | 0.1 nM | 9.1 |  |  |  |  |  |  |  | 
CC(C)(C(=O)O)c1ccc(CN2CCC(COC(=O)c3c4n(c5ccccc35)CCCO4)CC2)cc1 |  |  |  | -1.2 |  |  | 0.126 nM | 8.6 | 0.2 h | 69000 nM | 130 ng/mL | 55.8% | < 0.1% | 3% | 285 ng·h/mL | 6.07 h
CC(C)(C)c1ccc(CN2CCC(COC(=O)c3c4n(c5ccccc35)CCCO4)CC2)cc1 | 19.83 h | 127 ng·h/mL | 13 ng/mL | 2.4 | 1.33 h | 1% |  |  | 5.67 h |  | 33 ng/mL |  |  | 6% | 533 ng·h/mL | 26.8 h
Cn1cc(C(=O)OCC2CCN(CCNS(C)(=O)=O)CC2)c2ccccc21 |  |  |  |  |  |  | 0.0398 nM | 8.7 |  |  |  |  |  |  |  | 
